High-throughput results (PubChem BioAssay)
697 NFkB inh – inhibitors of PMA/ionomycin-induced NF-kB reporter, 697 cells, primary screen, B-cell NF-kB inhibitor project, cell-based, luminescence, uHTS. 697 B-cell NF-kB luciferase reporter, 16 h. 330,000 tested, 0.33% active. inhibition, % at 4 µM. AID 435022, 2010; in the data active means inhibition above about 35%
CHOP UPR activ – activators of apoptotic CHOP UPR arm, primary screen, cell-based, CHO-CHOP luciferase reporter, luminescence, uHTS | UPR activation; percent of tunicamycin response over DMSO baseline | activation, % at 10 µM | 330,000 tested, 0.34% active;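 active means at 10 µM dose, activation of 40% or more, normalized to positive control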
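System: CHO-CHOP luciferase reporter cell line | Buffer or medium: F12 medium containing 10% fetal bovine serum | Doses: One dose, 10 µM in 0.5% DMSO | Times: 6 h compound exposure at 37 °C after overnight seeding | Signal: Luciferase luminescence | Read-out: % activation vs tunicamycin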
UPR XBP1 act – activators of adaptive XBP1 UPR arm, primary screen, cell-based, CHO-XBP1 luciferase reporter, luminescence, uHTS; IRE1-XBP1 UPR activation; percent of tunicamycin response, DMSO as zero; activation, % at 20 µM; 330,000 tested, 0.33% active;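 active means versus positive control, 20 µM dose yields 30% or more activation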
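Material: CHO cell line with stable XBP1 luciferase reporter; schedule: 16-18 h cell attachment at 37 °C, then 6 h compound exposure; signal: glow luminescence from Steady-Glo reagent; medium: serum-containing F12 medium, 10% FBS; benchmarks: tunicamycin 10 µg/mL and vehicle-only wells; read-out: percent activation relative to tunicamycin reference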
Jurkat NFkB inh – inhibitors of induced NF-kB luciferase reporter, primary screen, TCR NF-kB activation inhibitor project, cell-based, luminescence, uHTS; Jurkat, PMA/ionomycin-induced NF-kB luciferase reporter; inhibition, % at 4 µM; 330,000 tested, 0.53% active; AID 435003, 2010; in the data active means inhibition above about 50%
CRFBP-R2 block – antagonists of CRF-BP/CRF-R2 complex, primary screen, cell-based, HEK293, calcium dye fluorescence, uHTS; 350,000 tested, 0.59% active; CRF-induced calcium fluorescence; inhibition, % at 11.8 µM; AID 588475, 2011;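 active means inhibition of the ligand-induced calcium signal above about 50% at the single tested concentration, limit read from the data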
Jurkat NFkB conf – PMA/ionomycin-induced NF-kB reporter inhibitors, Jurkat retest, confirmation, T-cell NF-kB inhibitor project, cell-based, luminescence, single concentration; shares compounds with Jurkat NFkB inh; Jurkat NF-kB luciferase, 16 h; inhibition, % at 4 µM; 2,700 tested, 27% active;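 active means inhibition reaching about 45% at 4 µM in either replicate, limit read from the data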
Each line names hits and unclear results; the compound was inactive in the other large screens (follow-up assays come after a bar, where shown). Shown are actives, neighbours in structure and some others; about 1.8% of the full set was active somewhere.

c1ccc2c(c1)nnn1c3ccccc3nc21	none (no result: CRFBP-R2 block)
Cc1ccc(OCC(=O)NCCCNC(=O)c2ccccn2)cc1	none
CS(=O)(=O)N(CC(=O)O)c1cc(C(F)(F)F)ccc1Cl	none
c1ccc2c(c1)oc1c(Nc3ccc4c(c3)OCCO4)ncnc12	none | Jurkat NFkB conf inactive
COc1ccc2nc(C)cc(Nc3ccc(N4CCOCC4)cc3)c2c1	none
CCN(CC(=O)Nc1ccccc1C(F)(F)F)C(=O)CCc1c(C)[nH]c(=O)c(C#N)c1C	none
CCCCCCCCC[n+]1cccc2c3ccccc3ccc21	Jurkat NFkB inh 70.8 | Jurkat NFkB conf 68.5
CCOC(=O)c1sc(=NC(=O)c2cccc(C)c2)n(C)c1C	none | Jurkat NFkB conf inactive
Cc1ccc(C(=O)OCC(=O)Nc2cc(C(C)(C)C)no2)c(C)c1	none
COc1ccc(CNC(=O)COC(=O)c2ccc(S(=O)(=O)N3CCCCC3)cc2)cc1	none
COc1ccc(-c2[nH]n(-c3ccc([N+](=O)[O-])cc3)c(=O)c2C=NCc2ccncc2)cc1	none
CCOc1ccccc1-c1nc(-c2ccc(NC(=O)Cc3ccccc3OC)cc2)no1	none
COc1ccc(CCNc2nnc(Sc3nnnn3-c3ccccc3)s2)cc1OC	Jurkat NFkB inh 77.2 | Jurkat NFkB conf 55.1
Fc1ccc2c(Cl)c(-c3nnc(-c4cccs4)o3)sc2c1	none | Jurkat NFkB conf inactive
O=C(Oc1ccc(-c2cnc3ccccc3n2)cc1)c1ccco1	none | Jurkat NFkB conf inactive
COC(=O)c1c(-c2cccc3ccccc23)csc1NC(=O)Cc1ccc(OC)c(OC)c1	Jurkat NFkB inh 53 | Jurkat NFkB conf inactive
CSc1ccc(S(=O)(=O)N2c3ccccc3CC2C)cc1 (centres undefined)	Jurkat NFkB inh 54.9 | Jurkat NFkB conf inactive
Cn1cccc1/C=N/NC(=O)c1cc(-c2cccs2)nc2ccccc12	Jurkat NFkB inh 53 | Jurkat NFkB conf inactive
COc1ccccc1CNS(=O)(=O)c1ccc(-c2cc(C)no2)cc1	Jurkat NFkB inh 60 | Jurkat NFkB conf 48
O=C1CCc2cc(S(=O)(=O)Nc3ccccc3)ccc2N1	none
COc1cc(Nc2ccc(C)cc2)c([N+](=O)[O-])nc1[N+](=O)[O-]	Jurkat NFkB inh 58 | Jurkat NFkB conf 50
CCOc1ccccc1NC(=O)COC(=O)C1CCC(=O)N1 (centres undefined)	none
Oc1ccc(-c2csc(Nc3ccccn3)n2)cc1	none
O=C(Cc1ccc(NC(=O)C2CCN(C(=O)C3CC3)CC2)cc1)Nc1cccc(C(=O)N2CCCCC2)c1	none (no result: 697 NFkB inh, CHOP UPR activ, UPR XBP1 act, Jurkat NFkB inh)
COc1ccc2nc(C)cc(Nc3ccc(N4CCN(C)CC4)cc3)c2c1	Jurkat NFkB inh 74 | Jurkat NFkB conf inactive
c1csc(-c2nnc(-c3ccc(N4CCOCC4)cc3)o2)c1	none | Jurkat NFkB conf inactive
CCCN1CNC(=S)N(Cc2ccccc2)C1	none
Cc1cc2cc(CNC(=S)NCc3ccccc3)ccc2n1C	none
COc1ccc(NC(=O)C2Cc3cc(S(=O)(=O)N4CCCCC4)ccc3N2C(C)=O)cc1Cl (centres undefined)	none
COc1ccc2oc(=Nc3cc(F)ccc3F)c(C(N)=O)cc2c1	Jurkat NFkB inh 65 | Jurkat NFkB conf inactive
COc1ccc(OC)c(Nc2cc(C)nc3ccc(C)cc23)c1	Jurkat NFkB inh 62 | Jurkat NFkB conf inactive
CCC(C)N(C(=O)Cn1nnc(-c2ccc(F)cc2)n1)C1CCS(=O)(=O)C1 (centres undefined)	none
COc1cccc(/C=C2\SC(=S)N(CCC(=O)Nc3ccc(O)cc3)C2=O)c1	none
Cc1ccc(S(=O)(=O)N2CCN(C(=O)COC(=O)c3cccc(Cl)c3)CC2)c(C)c1	none
COC(=O)c1[nH]c2c(c1C)C(=O)CC(c1cc(OC)ccc1OC)C2 (centres undefined)	Jurkat NFkB inh 61 | Jurkat NFkB conf inactive
C=CC[C@@H](Cc1ccc(F)cc1)C(=O)OC[C@@H]1CCCN1C(=O)[C@@H](CC=C)CC(=O)N[C@H](CO)Cc1ccccc1	none
CCOC(=O)c1c(NC(=O)c2cccs2)sc(C)c1CC	none
CN1/C(=C\C(=O)COC(=O)c2ccc(O)cc2)C(C)(C)c2ccccc21	none
CCCCC1CC(=O)NC1(C(=O)OCC)C(=O)OCC (centres undefined)	none (no result: 697 NFkB inh, CHOP UPR activ, UPR XBP1 act, Jurkat NFkB inh)
COc1ccc(/C=N/Nc2ncccc2[N+](=O)[O-])c(OC)c1	none | Jurkat NFkB conf inactive
COc1cc2c(cc1OC)C(=NO)CCCC2	none (no result: 697 NFkB inh, CHOP UPR activ, UPR XBP1 act, Jurkat NFkB inh)
Cc1cc(C)c2ccc(N)nc2c1O	Jurkat NFkB inh 52 | Jurkat NFkB conf inactive
Cc1cc(C)cc(NC(=O)C2CCCN(c3nc(C)cc(C)n3)C2)c1 (centres undefined)	none
COc1cc(/C=C/C(=O)OCC(=O)NCCC2=CCCCC2)cc(OC)c1OC	none
CCOC(=O)CC1CCCCN1C(=O)c1cc(COc2cccc3cnccc23)on1 (centres undefined)	Jurkat NFkB inh 50.2 | Jurkat NFkB conf 71.8
COC(=O)c1ccc(C(=O)NC2CCCc3c2cnn3-c2ccccc2F)nc1 (centres undefined)	Jurkat NFkB inh 56.0 | Jurkat NFkB conf inactive
O=C(O)C1C(c2ccccc2)C(C(=O)OCc2ccco2)C1c1ccccc1 (centres undefined)	none
CN(C)c1ccc(NC(=O)CSc2nc3ccccc3c(=O)n2C2CCCCC2)cc1	none
CC1=C(C)/C(=N\OS(=O)(=O)c2ccccc2)C=CC1=O	Jurkat NFkB inh 55 | Jurkat NFkB conf inactive
COc1ccccc1/C=N/N1C(=O)C(CC(=O)Nc2ccc([N+](=O)[O-])cc2OC)SC1=Nc1cccc(C)c1C (centres undefined)	Jurkat NFkB inh 69 (no result: CRFBP-R2 block) | Jurkat NFkB conf inactive
CCOc1ccc(CN(C)C(=O)CNC(=O)c2ccc3ccccc3c2)cc1OC	none
COc1nc(Nc2nc3ccccc3c(=O)[nH]2)nc2ccc(C)cc12	Jurkat NFkB inh 81.0 | Jurkat NFkB conf inactive
Cn1c2ccccc2c(=O)c2ccc(C#CC3(N)CCCCC3)cc21	none | Jurkat NFkB conf inactive
C(=C\c1ccccc1)/CSc1nnc(-c2ccccc2)n1Cc1ccco1	Jurkat NFkB inh 60, CRFBP-R2 block 62 | Jurkat NFkB conf inactive
CN(C)CCCNc1c2ccccc2nc2ccccc12	Jurkat NFkB inh 99 | Jurkat NFkB conf inactive
COC(=O)c1sc(NC(=O)COc2cccnc2[N+](=O)[O-])c(C(=O)OC)c1C	none
CN(CC1CCCO1)S(=O)(=O)c1ccc(C(=O)Nc2ccc3c(c2)OCO3)cc1 (centres undefined)	none
CC(CC(=O)N1CCN(c2ccccc2)CC1)S(=O)(=O)c1ccc2c(c1)NC(=O)CO2 (centres undefined)	none
CCCCCCCCn1cnc2c(N)c(C)c(C)cc21	Jurkat NFkB inh 74.7 | Jurkat NFkB conf inactive
CCOC(=O)c1ccc(Nc2cnc3ccccc3n2)cc1	none | Jurkat NFkB conf inactive
